Sampled rows, rich in hits. Any-hit rate of the full collection: about 1.5%.
PG9 binder = PG9 antibody binding by small molecule. TR-FRET gp120-PG9 antibody binding. inhibition, % at 6.7 µM. hit rate 0.43% among 360,000; in the data active = inhibition above about 8.5%
NR2E3 ag-1 = NR2E3 (human) agonism. Q9Y5X4. GST-NR2E3/biotin-RetCOR TR-FRET, 1536-well. inhibition of corepressor binding, % at 4.78 µM. hit rate 0.12% among 320,000;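 active = percent inhibition above the cutoff of mean plus 3 SD of all tested compounds, set per screening campaign, cut at about 20% in these data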;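 also: 0% = DMSO wells and 100% = biotin wells as full block of FRET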
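System: GST-tagged NR2E3 plus biotinylated RetCOR corepressor; Buffer or medium: pH 7.5 Tris-based buffer; Probe or stimulus: RetCOR corepressor, biotinylated, 7 nM; Doses: compound at 4.8 µM, single dose; Schedule: 5 h incubation at 4 °C; Technique: time-resolved FRET; Evaluation: percent inhibition of TR-FRET ratio; Replication: one well per compound, singlicate testing.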
NR2E3 ag-2 = agonists of human NR2E3 nuclear receptor; CHO-S Gal4-NCOR/VP16-NR2E3 two-hybrid, luciferase; inhibition of corepressor binding, % at 3.98 µM; hit rate 0.35% among 360,000; AID 602229;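 active = inhibition above the mean of all tested compounds plus 3 SD, cut at about 70% in these data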;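 also: 0% = DMSO with NR2E3 transfected cells and 100% = cells lacking NR2E3 construct; higher means lower luciferase signal from less NR2E3 corepressor binding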
NR1D1 modulator = modulators of human Rev-erb alpha DNA binding; P20393; Rev-erbα–FITC-DNA binding, fluorescence polarization, 90 min; activity, % at 10 µM; hit rate 0.79% among 370,000; AID 1259318;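 active = activity above about 14%, limit read from the data; passing the limit was not always enough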;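 also: 0% = DMSO wells with 35 nM protein and 100% = DMSO wells with 750 nM protein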
NR2E3 ag confirm = NR2E3 (human) agonism, confirmation | shares compounds with NR2E3 ag-1 | hit rate 39% among 360 | activation (reported as inhibition), % at 3.98 µM | cell-free NR2E3 corepressor release, TR-FRET, 5 h; in the data active = activation above about 20%
PPARg-NCOR2 ag = counter-screen for NR2E3 agonists: human PPARgamma-NCOR2 interaction agonists; shares compounds with NR2E3 ag-1; TR-FRET PPARg-NCOR2 coregulator interaction, biochemical; inhibition, % at 3.98 µM; hit rate 45% among 360; AID 504787; in the data active = inhibition above about 20%;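 also: 0% = DMSO vehicle and 100% = wells without protein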
PG9 bind confirm = PG9 antibody binding, confirmed; TR-FRET PG9 antibody binding, biochemical; hit rate 90% among 1,500; shares compounds with PG9 binder; inhibition, % at 6.7 µM; in the data active = inhibition above about 9%
PGV04 Ab binding = counter-screen for PG9 binders: binding control antibody PGV04 | shares compounds with PG9 binder | TR-FRET PGV04 antibody-gp120 binding, biochemical | inhibition, % at 6.7 µM | hit rate 95% among 1,500 | AID 651604; in the data active = inhibition above about 9.5%
NR1D1 mod conf = Rev-erb alpha (human) modulation, hit confirmation; shares compounds with NR1D1 modulator; AID 1259319; hit rate 61% among 3,000; Rev-erb alpha FITC-DNA binding, fluorescence polarization, 90 min; activation, % at 25 µM;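 active = activation at or above a set limit, or at least 3 SD above the negative control mean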;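 also: 0% = 35 nM protein with DMSO and 100% = 750 nM protein high control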
Active calls of the source: *.

Screening Cc1cc(C)cc(NC(=O)COC(=O)c2ccc3c(c2)OCCO3)c1 returned PG9 binder 7.8, NR2E3 ag-1 -0.4, NR2E3 ag-2 -18.1 and NR1D1 modulator 1.5.
O=C1C=C(O)c2cccc3cccc1c23 was read as PG9 binder 48.7*, NR2E3 ag-1 23.2*, NR2E3 ag-2 -26.4, NR1D1 modulator 1.1, NR2E3 ag confirm 10.6, PPARg-NCOR2 ag 19.0, PG9 bind confirm 39.1* and PGV04 Ab binding 58.1*.
CCC(C)C(=O)O[C@H]1C[C@H](O)C=C2C=C[C@H](C)[C@H](CC[C@@H](O)C[C@@H](O)CC(=O)O)C21 (stereo not given in full) was read as NR1D1 modulator -0.1.
For O=C(O)c1cc(-c2cccs2)nc2ccc(Br)cc12 the results were PG9 binder 40.4*, NR2E3 ag-1 41.3*, NR2E3 ag-2 -35.0, NR1D1 modulator 6.1, NR2E3 ag confirm 41.2*, PPARg-NCOR2 ag 52.9*, PG9 bind confirm 54.5* and PGV04 Ab binding 77.1*.
Screening O=C(O)c1cc(-c2ccc3c(c2)OCO3)nc2ccc(Br)cc12 returned PG9 binder 20.3*, NR2E3 ag-1 37.7*, NR2E3 ag-2 -42.5, NR1D1 modulator 0.1, NR2E3 ag confirm 44.4*, PPARg-NCOR2 ag 55.4*, PG9 bind confirm 27.8* and PGV04 Ab binding 34.1*.
Screening COC(=O)c1cc2c(-c3ccccc3)c(C)c3ccccn3c-2c1C(=O)OC returned PG9 binder 25.6*, NR2E3 ag-1 27.7*, NR2E3 ag-2 -34.7, NR1D1 modulator 3.2, NR2E3 ag confirm 30.4*, PPARg-NCOR2 ag 29.4*, PG9 bind confirm 34.8* and PGV04 Ab binding 52.5*.
Screening CC(=O)Nc1ccc(OC(C)=O)cc1 returned NR1D1 modulator -1.9.
CC(C)N1CCCCC(NC(=O)c2ccc(F)c(F)c2)C1=O (stereo not given) was read as NR1D1 modulator -1.4.
Screening Cc1ccc(-n2c(=S)[nH]c3c(oc4ccccc43)c2=O)cc1C returned PG9 binder 19.9*, NR2E3 ag-1 42.7*, NR2E3 ag-2 -26.2, NR1D1 modulator -7.1, NR2E3 ag confirm 35.2*, PPARg-NCOR2 ag 32.7*, PG9 bind confirm 11.1* and PGV04 Ab binding 17.4*.
`COc1ccc(N2CCN(CCCNC(=O)CCOC(C)(C)C)CC2)cc1` gave NR1D1 modulator 9.8.
Screening CCOc1cc2[nH]c(=S)n(CCCC(=O)NCc3ccco3)c(=O)c2cc1OCC returned NR2E3 ag-1 3.7, NR2E3 ag-2 -1.0 and NR1D1 modulator 11.8.
For Cc1cc(-n2c(SCC(=O)NCCC3=CCCCC3)nc3n[nH]c(C)c3c2=N)ccc1Cl the results were PG9 binder 41.3*, NR2E3 ag-1 59.4*, NR2E3 ag-2 19.2, NR1D1 modulator 45.2*, NR2E3 ag confirm 10.2, PPARg-NCOR2 ag 2.9, PG9 bind confirm 46.1*, PGV04 Ab binding 57.9* and NR1D1 mod conf 21.0*.
`NC(=S)N/N=C\c1c2ccccc2cc2ccccc12` gave PG9 binder -3.6, NR2E3 ag-1 2.3, NR2E3 ag-2 -28.5 and NR1D1 modulator -1.4.
Screening O=c1c2oc3ccccc3c2[nH]c(=S)n1-c1ccc(F)cc1 returned PG9 binder 10.1*, NR2E3 ag-1 44.0*, NR2E3 ag-2 8.1, NR1D1 modulator -6.1, NR2E3 ag confirm 32.3*, PPARg-NCOR2 ag 24.3*, PG9 bind confirm 11.9* and PGV04 Ab binding 12.0*.
